In series [1] the test system is CCRF-CEM. The series is described as follows: Cytotoxicity was assessed by measurement of cytosolic lactic dehydrogenase (LDH) leakage after 24 hr incubation with human T-lymphoblastic leukemic (CEM) cell line. The note with it: for IC50: Homo sapiens, CCRF-CEM, 24 h, read-out: ID50 (the source's name). The class given is functional. The method, boiled down: (§1)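 Log-phase cells were washed and resuspended in phenol red-free RPMI 1640, then mixed 1:1 with lipid in serum medium. Final conditions were 5 × 10^5 cells/mL, 0–50 µg/mL ether lipid and 0.5% ethanol, in triplicate at 37 °C in 5% CO2 for 24 h. Supernatant LDH was measured with lactate/INT/PMS/NAD in Tris pH 8.2, read at 490 nm after 3 min. % cytotoxicity = (E−S)/(M−S), with M from freeze-thaw. ID50 came from nonlinear regression, mean ± SD.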

Series [2] has as its system B-lymphoblastic leukemic cell line. Kind of series: Cytotoxicity was assessed by measurement of cytosolic lactic dehydrogenase (LDH) leakage after 24 hr incubation with human B-lymphoblastic leukemic ([…]) cell line. The note with it: for IC50: Homo sapiens, B-lymphoblastic leukemic cell line, 24 h, read-out: ID50 (the source's name). It is filed as functional. In a few lines: as §1

For series [3], the system named is HuT78. The series is described as follows: Cytotoxicity was assessed by measurement of cytosolic lactic dehydrogenase (LDH) leakage after 24 hr incubation with human cutaneous T-lymphoma (Hut 78) cell line. The class given is functional. The note with it: for IC50: Homo sapiens, HuT78, 24 h, read-out: ID50 (the source's name). In a few lines: as §1
Series [4] can be described thus: Cytotoxicity was assessed by measurement of cytosolic lactic dehydrogenase (LDH) leakage after 24 hr incubation with freshly isolated human peripheral lymphocytes. The note with it: read-out: ID50. In a few lines:
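Peripheral lymphocytes were pooled from two unmedicated human donors and isolated by the Boyum method, giving >85% lymphocytes; viability was checked by trypan blue. Cytotoxicity was measured as 24 h LDH leakage into the medium and expressed as % of maximal freeze-thaw release after subtracting spontaneous release. ID50 came from a nonlinear regression fit of cytotoxicity versus dose.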

In the case of `CCCCCCCCCCCCCCCCCCOCC(COP(=O)(O)O[C@H](C)C[N+](C)(C)C)OC.[OH-]` (stereo partly drawn), the IC50 in series [1] was determined as 2.7 µg/mL; in series [2], 10.1 µg/mL; in series [3], 9.1 µg/mL. In addition, in series [4], the CC50 at 24 h is greater than 100 µg/mL.

With `CCCCCCCCCCCCCCCCCCOCC(COP(=O)(O)OCC[N+]1(C)CCOCC1)OC.[OH-]` (stereo not drawn), the IC50 in series [1] turned out to be 2.8 µg/mL; in series [2], 8.4 µg/mL; in series [3], 3.4 µg/mL. The CC50 at 24 h in series [4] came out at 52.1 µg/mL.

`CCCCCCCCCCCCCCCCCCOCC(COP(=O)(O)OCCN(C)C)OC.O` (stereo not drawn): the IC50 in series [1] was 4.6 µg/mL; in series [2], 9.6 µg/mL; in series [3], 3.5 µg/mL. Besides, the CC50 at 24 h in series [4] came to 24.6 µg/mL.

`CCCCCCCCCCCCCCCCCCOCC(COP(=O)(O)OCC[N+]1(C)CCCC1)OC.[OH-]` (stereo not drawn): the IC50 in series [1] is 2.7 µg/mL; in series [2] it was 13.2 µg/mL; in series [3], 9.3 µg/mL. Further, the CC50 at 24 h in series [4] is 22.7 µg/mL.

Turning to `CCCCCCCCCCCCCCCCCCOCC(COP(=O)(O)OC[C@H](C)[N+](C)(C)C)OC.[OH-]` (stereo partly drawn), the IC50 in series [1] was 2.1 µg/mL; in series [2], 8.9 µg/mL; in series [3], 5.9 µg/mL. Moreover, the CC50 at 24 h in series [4] is greater than 100 µg/mL.

Consider `CCCCCCCCCCCCCCCCCCOCC(COP(=O)(O)OC[C@@H](C)[N+](C)(C)C)OC.[OH-]` (stereo partly drawn), for which the IC50 in series [1] stood at 2 µg/mL; in series [2], 9.9 µg/mL; in series [3], 6.9 µg/mL. Besides, the CC50 at 24 h in series [4] was greater than 100 µg/mL.

Turning to `CCCCCCCCCCCCCCCCCCOCC(COP(=O)(O)O[C@@H](C)C[N+](C)(C)C)OC.[OH-]` (stereo partly drawn), the IC50 in series [1] worked out at 2.3 µg/mL; in series [2], 9.8 µg/mL; in series [3], 9.3 µg/mL. Also, the CC50 at 24 h in series [4] was greater than 100 µg/mL.

As for `CCCCCCCCCCCCCCCCCCOCC(COP(=O)(O)OCC[N+](C)(C)C)OC.[OH-]` (stereo in doubt; 1), the figures for the ID50 in series [1], in series [2] and in series [3] were 1.5 µg/mL, 15.3 µg/mL and 4.5 µg/mL, respectively.

On to `CCCCCCCCCCCCCCCCCCOCC(COP(=O)(O)OCC[N+](C)(C)C)OC.[OH-]` (stereo in doubt; 2), for which the figures for the IC50 in series [1], in series [2] and in series [3] were 1.9 µg/mL, 16.3 µg/mL and 4.1 µg/mL, respectively. For the same compound, in series [4], the CC50 at 24 h was greater than 100 µg/mL.

On to `CCCCCCCCCCCCCCCCCCOCC(COP(=O)(O)OCC[N+](C)(C)C)OC.[OH-]` (stereo in doubt; 3), for which the ID50 in series [1] amounted to 2 µg/mL; in series [2], 20.4 µg/mL; in series [3], 6.6 µg/mL.

For the origin of these results see ChEMBL document CHEMBL1127420, “Syntheses of racemic and nearly optically pure ether lipids and evaluation of in vitro antineoplastic activities” (J Med Chem, 1994).
